Measured values: ChEMBL document CHEMBL5360668, “Discovery of Potent Allosteric DRP1 Inhibitors by Disrupting Protein-Protein Interaction with MiD49” (ACS Med Chem Lett, 2023)
≈ marks a conversion by molar mass, not a printed value. Calls of active or inactive are those of the source. No cut-off for these calls is given here.

Assays:
[1] = Negative allosteric modulator activity at human N-terminal His-tagged DRP1-human C-terminal GST-tagged MiD49 protein protein interaction expressed in Escherichia coli BL21 (DE3) incubated for 90 mins by AlphaLISA assay
Summary of the method: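 AlphaLISA proximity assay. Glutathione donor and nickel chelate acceptor beads added, then 60 min at room temperature protected from light before signal read. Hits run as 11-point dose–response with TruHits counter-screen.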

[2] = Solubility of compound in PBS at pH 7.5; assay type: physicochemical
[3] = tested on: A549; test: Inhibition of CCCP-induced mitochondrial fragmentation in human A549 cells preincubated for 1 hr followed by CCCP stimulation for 3 hrs by Alexa Fluor 488/568 and Hoechst staining based high-content imaging analysis; assay type: functional, cell-based; conditions: time 4.0 hrs
Summary of the method: (§1)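 A549 cells exposed to compound 1 h at 37 °C, then co-treated with CCCP (5 μM) a further 3 h at 37 °C. Cells fixed in paraformaldehyde and stained with anti-TOM20 primary and goat anti-mouse secondary. Mitochondrial morphology scored by high-content imaging with a supervised machine-learning classifier trained on control siRNA (normal), OPA1 siRNA (fragmented) and DRP1 siRNA (hypertubular) images.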

[4] = tested on: A549; test: Inhibition of CCCP-induced mitochondrial fragmentation in human A549 cells at 0.37 to 3.3 uM preincubated for 1 hr followed by CCCP stimulation for 3 hrs by Alexa Fluor 488/568 and Hoechst staining based high-content imaging analysis; assay type: functional, cell-based; conditions: dose 0.37-3.3 µM, time 4.0 hrs; summary of the method: as §1
[5] = tested on: A549; test: Inhibition of CCCP-induced mitochondrial morphology change in human A549 cells at 10 uM preincubated for 1 hr followed by CCCP stimulation for 3 hrs by Alexa Fluor 488/Hoechst 33342 staining based high-content imaging analysis; assay type: functional, cell-based; conditions: time 4.0 hrs; summary of the method: as §1

Compound | IC50 [1] | also measured
CC(C)C(=O)Nc1ccc2nc(-c3ccccc3)cc(N(C)C)c2c1 | 11000 nM | 
CCNc1cc(-c2ccccc2)nc2ccc(NC(=O)C(C)C)cc12 | 4300 nM | 
O=C(Nc1ccc2nc(-c3ccccc3)cc(N3CCC3)c2c1)C1COC1 | 100 nM | solubility [2]: 281 µM (≈ 101 µg/mL); inhibition [3]: Dose-Dependent Effect; inhibition [4]: Active; inhibition [5]: Active
CC(C)C(=O)Nc1ccc2nc(-c3ccccc3)cc(N3CCC3)c2c1 | 120 nM | 
CCOc1cc(-c2ccccc2)nc2ccc(NC(=O)C(C)C)cc12 | 3600 nM | 
CC(C)C(=O)Nc1ccc2nc(-c3ccccc3)cc(N3CC(F)C3)c2c1 | 290 nM | 
CC(C)C(=O)Nc1ccc2nc(-c3ccccc3)cc(N3CCCCC3)c2c1 | 13000 nM | 
CC(C)C(=O)Nc1ccc2nc(-c3ccccc3)cc(-n3ccnc3)c2c1 | 22000 nM | 
CC(C)C(=O)Nc1ccc2nc(-c3ccccc3)cc(N3CCCC3=O)c2c1 | > 100000 nM | 
Cc1ccc(-c2cc(N3CCC3)c3cc(NC(=O)C(C)C)ccc3n2)cc1 | 50 nM | solubility [2]: 11 µM (≈ 3.95 µg/mL)
CC(C)C(=O)Nc1ccc2nc(-c3ccccc3)cc(N3CCCC3)c2c1 | 450 nM | 
CC(C)C(=O)Nc1ccc2nc(-c3ccccc3)cc(-n3cccn3)c2c1 | 12000 nM | 
CC1CN(c2cc(-c3ccccc3)nc3ccc(NC(=O)C(C)C)cc23)C1 | 580 nM | 
CC(C)C(=O)Nc1ccc2nc(-c3ccccc3)cc(N3CCOCC3)c2c1 | 22000 nM | 
COc1ccc(-c2cc(N3CCC3)c3cc(NC(=O)C4COC4)ccc3n2)cc1 | 140 nM | 
O=C(Nc1ccc2nc(-c3ccccc3)cc(N3CC(O)C3)c2c1)C1COC1 | 290 nM | 
